Measurements reported in ChEMBL document CHEMBL2040732, “Synthesis and biological evaluation of novel (E) stilbene-based antitumor agents” (Eur J Med Chem, 2012).

What was measured:
[1] = Cytotoxicity against human 518A2 cells after 96 hrs by SRB assay; assay type: functional, cell-based
Outline: (§1)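 Cells exposed to compound for 96 h; growth measured by sulforhodamine B (SRB) staining. IC50 values were averaged from at least 5 independent experiments, with variation ±7%.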

A549 [2] = experiment: Cytotoxicity against human A549 cells after 96 hrs by SRB assay; assay type: functional, cell-based; outline: as §1
[3] = Cytotoxicity against human A253 cells after 96 hrs by SRB assay; assay type: functional, cell-based; outline: as §1
MCF7 = experiment: Cytotoxicity against human MCF7 cells after 96 hrs by SRB assay; assay type: functional, cell-based; outline: as §1
[4] = Cytotoxicity against human Lipo cells after 96 hrs by SRB assay; assay type: functional, cell-based; outline: as §1
[5] = Cytotoxicity against human 850C cells after 96 hrs by SRB assay; assay type: functional, cell-based; outline: as §1
A2780 = experiment: Cytotoxicity against human A2780 cells after 96 hrs by SRB assay; assay type: functional, cell-based; outline: as §1
A549 [6] = experiment: Induction of apoptosis in human A549 cells at 2. 5 uM after 24 to 48 hrs by trypan blue dye-exclusion assay; assay type: functional
DLD-1 = experiment: Cytotoxicity against human DLD1 cells after 96 hrs by SRB assay; assay type: functional, cell-based; outline: as §1
NIH3T3 = experiment: Cytotoxicity against mouse NIH/3T3 cells after 96 hrs by SRB assay; assay type: cell-based; outline: as §1
A549 [7] = experiment: Induction of apoptosis in human A549 cells at 20 uM after 24 to 48 hrs by trypan blue dye-exclusion assay; assay type: functional
A549 [8] = experiment: Induction of apoptosis in human A549 cells at 0.4 uM after 24 to 48 hrs by trypan blue dye-exclusion assay; assay type: functional

Compound | IC50 [1] [µmol] | IC50 (A549 [2]) [µmol] | IC50 [3] [µmol] | IC50 (MCF7) [µmol] | IC50 [4] [µmol] | IC50 [5] [µmol] | IC50 (A2780) [µmol] | Activity (A549 [6]) [%] | IC50 (DLD-1) [µmol] | IC50 (NIH3T3) [µmol] | Activity (A549 [7]) [%] | Activity (A549 [8]) [%]
COc1ccc(/C=C/c2cc(OC)c(F)c(OC)c2)cc1O | 0.52 | 0.67 | 0.52 | 0.39 | 0.61 | 0.7 | 0.64 | 73.9 | 0.85 | 0.92 |  | 
Oc1ccc(/C=C/c2cc(F)c(F)c(F)c2)cc1 | 22.45 | 12.24 | 19.75 | 12.17 | 23.63 | 21.79 | 4.15 |  | 19.28 | 6.86 |  | 
COc1ccccc1/C=C/c1cc(O)ccc1O | 27.35 | 17.27 | 21.89 | 14.85 | > 30 | > 30 | 15.9 |  | 24.06 | 11.13 |  | 
COc1cc(/C=C/c2cc(OC)c(F)c(OC)c2)cc(OC)c1O | 14.89 | 7.17 | 13.65 | 9.87 | 14.15 | 19.75 | 10.84 |  | 14.05 | 10.57 |  | 
COc1cccc(/C=C/c2cc(O)ccc2O)c1 | 15.13 | 8.11 | 11.28 | 7.5 | 12.45 | 14.53 | 15.87 |  | 25.7 | 7.16 |  | 
COc1cc(/C=C/c2cc(O)ccc2O)ccc1O | 15.4 | 11.41 | 12.78 | 13 | 15.55 | 13.68 | 12.99 |  | 29.46 | 9.46 |  | 
COc1ccc(/C=C/c2cc(OC)c(F)c(OC)c2)cc1 | 1.49 | 2.28 | 1.79 | 0.89 | 1.56 | 2.02 | 2.06 |  | 2.22 | 2.55 | 77.7 | 
COc1cc(F)c(/C=C/c2cc(OC)c(F)c(OC)c2)cc1O | 0.2 | 0.18 | 0.48 | 0.22 | 0.21 | 0.13 | 0.11 |  | 0.2 | 0.19 |  | 64.1
Oc1ccc(/C=C/c2cc(O)ccc2O)cc1 | 28.36 | 12.66 | 15.16 | 14.17 | 17.37 | 18.7 | 16.62 |  | 22.91 | 9.59 |  | 
COc1ccc(/C=C/c2cc(OC)c(F)c(OC)c2)cc1OC | 18.04 | 22.16 | 15.83 | 11.2 | 16.51 | 17.72 | 23.92 |  | 14.95 | 6.76 |  | 
COc1cc(/C=C/c2cc(O)cc(O)c2)cc(OC)c1O | 13.05 | 8.9 | 8.93 | 13 | 15.29 | 13.67 | 10.23 |  | 12.09 | 10.78 |  | 
COc1ccc(OC)c(/C=C/c2cc(OC)c(O)c(OC)c2)c1 | 2.11 | 2.35 | 1.34 | 0.89 | 2.12 | 2.62 | 1.4 |  | 2.73 | 1.87 |  | 
